The data set is classed as in vivo, Sprague-Dawley rats. The conditions noted are these: for T max / half-life: Normal rats, oral Gandi capsule 80 mg kg^-1, plasma, n = 6, mean ± SD; for concentration at 2 h / half-life: male, Sprague-Dawley, rat, plasma, po; for concentration at 2 h: 80 mg kg^-1 Gandi capsule; for half-life: 80 mg/kg, T 1/2 z. The gist of the method: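 Diabetes was induced by a single ip STZ dose of 45 mg kg−1 in citrate buffer (0.1 mol L−1, pH 4.5), with blood glucose >16.7 mmol L−1 after 1 week; rats were dosed on day 10. Rats were fasted 12 h, then given capsule contents in 0.3% CMC-Na orally; n = 6/group. Plasma was sampled 0–48 h, precipitated with IS in methanol and analysed by positive-ion LC-MS/MS; results are mean ± SD, compared by t-test.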

`O=C(O)[C@H]1O[C@@H](Oc2cc3oc(-c4ccccc4)cc(=O)c3c(O)c2O)[C@H](O)[C@@H](O)[C@@H]1O` [Baicalin, baicalin] gave a T max of 1.50 ± 1.40 h, a concentration at 2 h of 723 ng/mL and a half-life of 567 ± 172 min.

As to `COC(=O)C1=CO[C@@H](O[C@@H]2O[C@H](CO)[C@@H](O)[C@H](O)[C@H]2O)[C@@H]2[C@@H](C)[C@@H](O)C[C@H]12` [Loganin, loganin], the T max is listed as 1.25 ± 0.35 h, the concentration at 2 h was determined as 42.6 ng/mL and the half-life was 27.6 ± 22.8 min. The “Time after oral administration in which the compound can be detected in plasma” value (oral Gandi capsule, rat plasma, quick elimination phase) is at most 2.5 h.

Take `COc1c(O)cc(O)c2c(=O)cc(-c3ccccc3)oc12` [Wogonin, wogonin]: the concentration at 2 h stood at 54.9 ng/mL and the half-life was 91.2 ± 15 min.

Broadly, the half-life is how long it takes for the measured level to halve. Read a high half-life as slow decline.

For the origin of these results see PMC9078286 (RSC Advances, 2018).
